According to ChEMBL document CHEMBL1126168, “Benzazepinone calcium channel blockers. 3. Synthesis and structure-activity studies of 3-alkylbenzazepinones” (J Med Chem, 1992):

What was measured:
Oryctolagus cuniculus = species: Oryctolagus cuniculus; test: In vitro evaluation for the vasorelaxant effects in circumferential strips of potassium-depolarized rabbit aorta. (IC50 in rabbit aorta strips contracted with KCl); type: functional
[1] = In vivo evaluation for the percentage decrease in blood pressure at 135 umol/kg administered through oral route in spontaneously hypertensive rats and observed for 12-18 h; type: functional, Rattus norvegicus
Method in brief: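 Spontaneously hypertensive rats, n = 5, dosed orally at 135 μmol/kg; blood pressure followed and reported as percent decrease over the 0-6, 6-12 and 12-18 h intervals after dosing.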

[2] = In vivo evaluation for the percentage decrease in blood pressure at 45 umol/kg administered through oral route in spontaneously hypertensive rats and observed for 0-6 h
[3] = In vivo evaluation for the percentage decrease in blood pressure at 45 umol/kg administered through oral route in spontaneously hypertensive rats and observed for 6-12 h
[4] = In vivo evaluation for the percentage decrease in blood pressure at 45 umol/kg administered through oral route in spontaneously hypertensive rats and observed for 12-18 h
[5] = (§1) In vitro inhibition [3H]diltiazem binding to calcium channels in isolated guinea pig skeletal muscle microsomal preparations; type: microsomes, Cavia porcellus, Muscle tissue, Microsome
Cavia porcellus = species: Cavia porcellus; test: as §1; type: microsomes; settings: Muscle tissue, Microsome, concentration not given here

Row | Compound | IC50 (Oryctolagus cuniculus) | Decrease [1] | Decrease [2] | Decrease [3] | Decrease [4] | Kd [5] | inhibition (Cavia porcellus)
1 | COc1ccc([C@@H]2Cc3ccccc3N(CCN(C)C)C(=O)[C@@H]2C)cc1.Cl | 1100 nM | 8% | 6% | 4% | – | – | –
2 | C=CC[C@H]1C(=O)N(CCN(C)C)c2ccc(C(F)(F)F)cc2C[C@H]1c1ccc(OC)cc1.Cl | 240 nM | – | 23% | 28% | 30% | – | –
3 | C=CC[C@H]1C(=O)N(CCN(C)C)c2cccc(C(F)(F)F)c2C[C@H]1c1ccc(OC)cc1.Cl (relative stereo) | 77 nM | 27% | 33% | 32% | – | – | –
4 | COc1ccc([C@@H]2Cc3c(cccc3C(F)(F)F)N(CCN(C)C)C(=O)[C@H]2C)cc1 | – | – | 24% | 23% | 17% | – | –
5 | C=CCC1C(=O)N(CCN(C)C)c2cccc(C(F)(F)F)c2CC1c1ccc(OC)cc1.Cl (centres undefined) | 100 nM | – | 24% | 27% | 29% | – | –
6 | COc1ccc([C@@H]2Cc3c(OC)cccc3N(CCN(C)C)C(=O)[C@@H]2C)cc1.Cl | – | 8% | 7% | 10% | – | 400 nM | –
7 | COc1ccc([C@@H]2Cc3c(ccc(SC)c3OC)N(CCN(C)C)C(=O)[C@@H]2C)cc1.Cl | 70 nM | 14% | 18% | 15% | – | – | –
8 | CC[C@H]1C(=O)N(CCN(C)C)c2ccc(Cl)cc2C[C@H]1c1ccc(OC)cc1 | 280 nM | 21% | 20% | 22% | – | – | –
9 | COc1ccc([C@@H]2Cc3cc(Cl)ccc3N(CCN(C)C)C(=O)[C@@H]2C)cc1 | 150 nM | 11% | 12% | 13% | – | 670 nM | –
10 | CC[C@H]1C(=O)N(CCN(C)C)c2cccc(Cl)c2C[C@H]1c1ccc(OC)cc1 | 80 nM | – | 14% | 18% | 7% | – | –
11 | COc1ccc([C@@H]2Cc3c(cccc3C(F)(F)F)N(CCN(C)C)C(=O)[C@H]2C)cc1.Cl | – | 8% | 12% | 9% | – | – | –
12 | C=CC[C@H]1C(=O)N(CCN(C)C)c2ccc(Cl)cc2C[C@H]1c1ccc(OC)cc1 | 160 nM | 25% | 23% | 23% | – | 5040 nM | –
13 | COc1ccc([C@@H]2Cc3c(cccc3C(F)(F)F)N(CCN(C)C)C(=O)[C@@H]2Cc2ccccc2)cc1 | – | 6% | 14% | 8% | – | – | –
14 | CCC[C@H]1C(=O)N(CCN(C)C)c2cccc(C(F)(F)F)c2C[C@H]1c1ccc(OC)cc1.Cl | – | – | 14% | 19% | 24% | – | –
15 | C=CC[C@H]1C(=O)N(CCN(C)C)c2ccccc2C[C@H]1c1ccc(OC)cc1.Cl | – | 18% | 25% | 23% | – | – | –
16 | COc1ccc([C@@H]2Cc3cc(C(F)(F)F)ccc3N(CCN(C)C)C(=O)[C@@H]2C)cc1.Cl | 1230 nM | 25% | 23% | 23% | – | – | –
17 | COc1ccc([C@@H]2Sc3cc(Cl)ccc3N(CCN(C)C)C(=O)[C@@H]2OC(C)=O)cc1 [CLENTIAZEM] | 100 nM | – | 29% | 16% | 22% | – | –
18 | COc1ccc([C@@H]2Cc3c(cccc3C(F)(F)F)N(CCN(C)C)C(=O)[C@@H]2C)cc1 | 80 nM | 22% | 28% | 22% | – | – | 90%
19 | COc1ccc([C@@H]2Cc3c(ccc(Br)c3OC)N(CCN(C)C)C(=O)[C@@H]2C)cc1.Cl | 90 nM | 14% | 9% | 12% | – | 120 nM | –
20 | CCC[C@H]1C(=O)N(CCN(C)C)c2ccccc2C[C@H]1c1ccc(OC)cc1.Cl | – | 12% | 10% | 11% | – | 250 nM | –
21 | COc1ccc([C@@H]2Cc3c(cccc3C(F)(F)F)N(CCN(C)C)C(=O)[C@@H]2OC(C)=O)cc1 | – | – | 17% | 12% | 12% | – | –
22 | CCC[C@H]1C(=O)N(CCN(C)C)c2ccc(C(F)(F)F)cc2C[C@H]1c1ccc(OC)cc1.Cl | 1200 nM | 8% | 6% | 5% | – | – | –
23 | CC[C@H]1C(=O)N(CCN(C)C)c2cccc(C(F)(F)F)c2C[C@H]1c1ccc(OC)cc1.Cl | – | 15% | 24% | 19% | – | – | –
